{
  "source": "ChEMBL document CHEMBL4017495",
  "about": "“Identification and Characterization of the First Selective Y4 Receptor Positive Allosteric Modulator” (J Med Chem, 2017)",
  "key": {"[1]": {"target": "T1, Neuropeptide Y receptor type 4 (Homo sapiens, UniProt P50391)", "T1 sequence (P50391 whole entry)": "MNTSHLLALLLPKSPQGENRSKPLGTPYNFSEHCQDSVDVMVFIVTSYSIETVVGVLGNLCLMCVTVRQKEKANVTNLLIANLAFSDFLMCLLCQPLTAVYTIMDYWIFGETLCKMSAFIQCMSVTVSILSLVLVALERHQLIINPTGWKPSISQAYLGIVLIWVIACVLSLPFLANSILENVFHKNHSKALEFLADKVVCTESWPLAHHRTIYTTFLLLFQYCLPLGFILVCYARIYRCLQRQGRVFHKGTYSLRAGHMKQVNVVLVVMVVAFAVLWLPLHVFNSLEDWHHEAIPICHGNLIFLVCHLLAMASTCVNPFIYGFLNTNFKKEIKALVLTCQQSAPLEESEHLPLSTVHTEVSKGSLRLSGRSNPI"}, "[2]": {"target": "T1, Neuropeptide Y receptor type 4", "remark": "listed apart in the source"}, "[3]": {"target": "T1, Neuropeptide Y receptor type 4", "remark": "listed apart in the source"}, "[4]": {"target": "Neuropeptide Y receptor type 4 (Mus musculus) (UniProt Q61041)", "sequence (Q61041 whole entry)": "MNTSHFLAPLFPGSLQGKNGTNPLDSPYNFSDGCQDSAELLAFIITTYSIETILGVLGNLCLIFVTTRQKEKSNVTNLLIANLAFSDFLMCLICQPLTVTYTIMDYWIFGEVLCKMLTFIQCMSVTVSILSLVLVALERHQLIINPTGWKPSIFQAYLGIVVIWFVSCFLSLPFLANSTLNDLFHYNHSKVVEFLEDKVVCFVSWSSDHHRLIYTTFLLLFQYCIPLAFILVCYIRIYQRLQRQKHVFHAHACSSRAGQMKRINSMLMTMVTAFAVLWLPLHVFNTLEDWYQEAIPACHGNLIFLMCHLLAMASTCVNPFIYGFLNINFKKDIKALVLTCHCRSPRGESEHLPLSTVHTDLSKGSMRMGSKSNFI", "assay": "Agonist activity at NY4 receptor in mouse descending colon mucosa assessed as increase in mucosal antisecretory response at 30 uM incubated for 5 mins", "in_short": "(§1)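 Mouse descending colon mucosa was mounted in Ussing chambers (0.14 cm2 exposed) in oxygenated Krebs–Henseleit at 37 °C, voltage-clamped at 0 mV, with Isc recorded continuously. After a stable basal Isc (20–30 min), basolateral pretreatment was 30 μM compound or DMSO vehicle (0.3%) for 5 min. VIP (10 nM) was given for 5–10 min, then single rat PP additions (3, 10 or 30 nM). PYY (10 nM) followed 20 min later.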"}, "[5]": {"target": "T1, Neuropeptide Y receptor type 4", "remark": "listed apart in the source"}, "[6]": {"target": "T1, Neuropeptide Y receptor type 4", "conditions": "30 uM"}, "[7]": {"target": "T1, Neuropeptide Y receptor type 4", "remark": "listed apart in the source"}, "[8]": {"target": "Neuropeptide Y receptor type 4 (Mus musculus) (UniProt Q61041)", "assay": "Positive allosteric modulation of NY4 receptor in mouse descending colon mucosa assessed as increase in mucosal antisecretory response to pancreatic polypeptide at 30 uM preincubated for 5 mins followed by pancreatic polypeptide addition after 20 mins", "in_short": "as §1"}, "[9]": {"target": "T1, Neuropeptide Y receptor type 4", "remark": "listed apart in the source"}, "[10]": {"target": "T1, Neuropeptide Y receptor type 4", "remark": "listed apart in the source"}, "[11]": {"target": "T1, Neuropeptide Y receptor type 4", "assay": "Positive allosteric modulation of human C-terminal eYFP-fused human NY4 receptor expressed in African green monkey COS7 cells co-expressing delta6Galphaqi4-myr assessed as potentiation of pancreatic polypeptide-mediated Ca2+ flux treated at 20 secs post baseline detection followed by addition of pancreatic polypeptide after 140 secs by Fluo2-AM fluorescent dye based-assay", "assay_type": "functional, cell-based", "in_short": "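COS7 cells stably co-expressing Y4R-eYFP and Δ6Gαqi4-myr were seeded overnight. They were loaded with 2.4 μM Fluo2-AM in HBSS/20 mM HEPES/[…] for 60 min at 37 °C, then kept in assay buffer. Fluorescence was read at ex 485/em 525 nm. Compound was added after a 20 s baseline and peptide at 140 s. Response was taken as x-fold over basal, normalized to the DMSO control, and fitted to an operational model of allosterism. Duplicates, at least three independent runs.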"}, "[12]": {"target": "T1, Neuropeptide Y receptor type 4", "conditions": "30 uM", "remark": "listed apart in the source"}, "[13]": {"target": "T1, Neuropeptide Y receptor type 4", "conditions": "HEK293, 30 uM"}, "[14]": {"target": "T1, Neuropeptide Y receptor type 4", "remark": "listed apart in the source"}, "[15]": {"target": "T2, Neuropeptide Y receptor type 1/2 (Mus musculus) (UniProt Q04573+P97295)", "T2 sequence (P97295 whole entry, looked up)": "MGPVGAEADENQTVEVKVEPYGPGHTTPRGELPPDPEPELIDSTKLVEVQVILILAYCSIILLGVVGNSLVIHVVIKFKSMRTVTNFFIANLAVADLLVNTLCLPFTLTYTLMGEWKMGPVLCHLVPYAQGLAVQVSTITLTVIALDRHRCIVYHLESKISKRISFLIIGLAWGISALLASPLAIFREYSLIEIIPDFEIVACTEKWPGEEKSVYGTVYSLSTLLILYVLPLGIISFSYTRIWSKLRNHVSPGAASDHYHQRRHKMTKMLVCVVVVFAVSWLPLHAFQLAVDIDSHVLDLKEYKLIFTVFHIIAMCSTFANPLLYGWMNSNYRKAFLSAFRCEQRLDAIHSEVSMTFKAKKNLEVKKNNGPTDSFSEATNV", "T2 sequence (Q04573 whole entry, looked up)": "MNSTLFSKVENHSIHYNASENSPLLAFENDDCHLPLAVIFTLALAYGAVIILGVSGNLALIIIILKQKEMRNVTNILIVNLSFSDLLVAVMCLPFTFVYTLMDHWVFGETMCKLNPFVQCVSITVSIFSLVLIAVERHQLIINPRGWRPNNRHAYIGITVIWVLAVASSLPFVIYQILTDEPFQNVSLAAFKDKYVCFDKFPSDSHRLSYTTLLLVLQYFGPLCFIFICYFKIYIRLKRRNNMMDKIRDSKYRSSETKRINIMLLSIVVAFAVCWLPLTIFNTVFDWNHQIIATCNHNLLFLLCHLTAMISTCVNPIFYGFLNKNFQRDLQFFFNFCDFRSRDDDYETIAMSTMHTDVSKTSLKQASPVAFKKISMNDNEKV", "assay": "Positive allosteric modulation of NY1/2 receptor in mouse descending colon mucosa assessed as increase in mucosal antisecretory response to vasoactive intestinal polypeptide at 30 uM preincubated for 5 mins followed by pancreatic polypeptide addition after 20 mins", "in_short": "as §1"}, "[16]": {"target": "T1, Neuropeptide Y receptor type 4", "conditions": "30 uM", "remark": "listed apart in the source"}, "[17]": {"target": "T1, Neuropeptide Y receptor type 4", "conditions": "HEK293, 30 uM", "remark": "listed apart in the source"}, "[18]": {"target": "T2, Neuropeptide Y receptor type 1/2 (Mus musculus)", "assay": "Positive allosteric modulation of NY1/2 receptor in mouse descending colon mucosa assessed as increase in mucosal antisecretory response to peptide YY at 30 uM preincubated for 5 mins followed by pancreatic polypeptide addition after 20 mins", "in_short": "as §1"}, "[19]": {"target": "T1, Neuropeptide Y receptor type 4", "remark": "listed apart in the source"}, "[20]": {"target": "T1, Neuropeptide Y receptor type 4", "conditions": "HEK293, 30 uM", "remark": "listed apart in the source"}},
  "note": "Activity calls are given as the source filed them. The calls are words filed in the database; no cut-off is given here.",
  "data": [
    {"smiles": "CC(C)(C)c1ccc(OC2CCCCC2O)cc1", "note": "(stereo not given)", "values": [
      {"measurement": "log(activity)", "setting": "[1]", "value": 0.41},
      {"measurement": "log(activity)", "setting": "[2]", "value": 0.79},
      {"measurement": "pKb", "setting": "[3]", "value": 4.4},
      {"measurement": "Activity", "setting": "[4]", "value": "inactive"},
      {"measurement": "log(activity)", "setting": "[5]", "value": 0.46},
      {"measurement": "Emax", "setting": "[6]", "value": 94, "unit": "%"},
      {"measurement": "log(activity)", "setting": "[7]", "value": 0.36},
      {"measurement": "Activity", "setting": "[8]", "value": "Active"},
      {"measurement": "log(activity)", "setting": "[9]", "value": 0.9},
      {"measurement": "pKb", "setting": "[10]", "value": 4.4},
      {"measurement": "EC50", "setting": "[11]", "value": 5.1, "unit": "µM"},
      {"measurement": "Emax", "setting": "[12]", "value": 89, "unit": "%"},
      {"measurement": "Emax", "setting": "[13]", "value": 118, "unit": "%"},
      {"measurement": "log(activity)", "setting": "[14]", "value": 0.3},
      {"measurement": "Activity", "setting": "[15]", "value": "inactive"},
      {"measurement": "Emax", "setting": "[16]", "value": 95, "unit": "%"},
      {"measurement": "Emax", "setting": "[17]", "value": 145, "unit": "%"},
      {"measurement": "Activity", "setting": "[18]", "value": "inactive"},
      {"measurement": "pKb", "setting": "[19]", "value": 4.4},
      {"measurement": "Emax", "setting": "[20]", "value": 144, "unit": "%"}
    ]}
  ]
}
